# Source: PubChem BioAssay
# Activity calls are given as the source filed them.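 How the source made its calls, unless noted: active means inhibition at or above 50% relative to wild type and mutant plate controls; inactive means inhibition below 50%.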
# Tests used:
# [1] = inhibitors of TNFa-induced NFkB p65 translocation, primary screen, imaging, HUVEC, MLSMR starter and 10KST1 sets (AID 438;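 active means inhibition above 20% together with a positive visual image hit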;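 further: compound added about 3h40 before a 20 min TNFalpha stimulation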;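 on inhibition: signal is the nuclear over cytoplasmic p65 intensity ratio per well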); settings: HUVEC TNFa-induced p65 nuclear translocation; cell count: measured here: nuclei count (cytotoxicity indicator), at 2.08 µM; inhibition: at 2 µM, stronger effect = higher value, 0% TNFa-plus-vehicle, 100% no-TNFa wells
# [2] = inhibitors of E-selectin induction by TNFa, primary screen, imaging, HUVEC, immunofluorescence, MLSMR starter and 10KST1 sets (AID 487;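 active means visually confirmed hit in the image check and inhibition above 20%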;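 on inhibition: signal is fraction of cell area covered by stained E-selectin grains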;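 on nuclei count: 100% = median nuclei count of all wells on the same plate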); settings: HUVEC TNFalpha-induced E-selectin immunofluorescence imaging, at 2 µM; inhibition: stronger effect = higher value; nuclei count: measured here: cell number, toxicity
# [3] = DUSP6 inhibitors restoring Erk phosphorylation by chemical complementation, primary imaging in DUSP6-transfected HeLa (AID 609;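 active means compounds giving at least 50% inhibition in the cell-based MKP-3 phosphatase rescue imaging test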;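 on inhibition: phospho-Erk level distribution per well compared with pooled transfected vehicle control wells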); settings: HeLa MKP-3 transfected, phospho-Erk imaging KS statistic, at 10 µM, cells stimulated with TPA for 15 min
# [4] = biological target: Dual specificity protein phosphatase 6 (Homo sapiens) (UniProt Q16828); experiment: as above; settings: HeLa MKP-3 transfected, phospho-Erk imaging KS statistic; at 10 µM; stronger effect = higher value; cells stimulated with TPA for 15 min
# Chain of Dual specificity protein phosphatase 6 (Homo sapiens) (Q16828 whole entry, looked up): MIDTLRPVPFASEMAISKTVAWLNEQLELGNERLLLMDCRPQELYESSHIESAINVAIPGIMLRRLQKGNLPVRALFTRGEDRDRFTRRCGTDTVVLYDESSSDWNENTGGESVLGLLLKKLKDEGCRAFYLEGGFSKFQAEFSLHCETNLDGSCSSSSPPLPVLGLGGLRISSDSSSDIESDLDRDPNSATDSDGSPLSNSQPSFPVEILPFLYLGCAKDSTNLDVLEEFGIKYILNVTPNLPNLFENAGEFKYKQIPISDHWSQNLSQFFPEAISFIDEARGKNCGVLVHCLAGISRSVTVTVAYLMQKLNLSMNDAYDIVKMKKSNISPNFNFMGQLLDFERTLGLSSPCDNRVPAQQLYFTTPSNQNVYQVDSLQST
# [5] = biological target: Voltage-gated potassium channel subunit beta-2 (Rattus norvegicus) (UniProt P62483); experiment: KvBeta enzyme negative modulators, primary screen, biochemical, NADPH fluorescence (AID 622;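 active means fluorescence slope higher than the sample average by over 3 SD, cut at about -0.22 in these data, passing the limit was not always enough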;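 further: slope of raw intensity against log time taken from 70 to 1610 s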); settings: recombinant KvBeta, 4-cyanobenzaldehyde reduction, at 10 µM, stronger effect = higher value
# Chain of Voltage-gated potassium channel subunit beta-2 (Rattus norvegicus) (P62483 whole entry, looked up): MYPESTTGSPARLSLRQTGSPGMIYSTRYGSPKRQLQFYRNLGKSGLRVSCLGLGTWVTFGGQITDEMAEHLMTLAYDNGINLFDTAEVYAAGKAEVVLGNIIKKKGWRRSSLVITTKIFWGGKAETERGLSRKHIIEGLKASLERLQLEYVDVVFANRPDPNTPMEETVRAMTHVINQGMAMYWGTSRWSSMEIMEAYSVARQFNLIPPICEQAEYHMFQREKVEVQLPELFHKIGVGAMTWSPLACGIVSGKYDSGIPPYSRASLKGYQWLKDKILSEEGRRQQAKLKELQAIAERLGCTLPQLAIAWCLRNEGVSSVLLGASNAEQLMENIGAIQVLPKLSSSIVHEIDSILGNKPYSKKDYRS
# [6] = biological target: Voltage-gated potassium channel subunit beta-2 (Rattus norvegicus) (UniProt P62483); experiment: KvBeta positive modulators, primary screen, biochemical, NADPH fluorescence (AID 623;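 active means NADPH fluorescence slope more negative than the mean of all samples by about 3 SD, 99.7% confidence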;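 further: fluorescence intensity change per second fitted from 20 to 320 s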); settings: Recombinant KvBeta, NADPH fluorescence decrease slope, 10 min; at 10 µM; stronger effect = lower value
# [7] = biological target: Alpha-2C adrenergic receptor (Homo sapiens) (UniProt P18825); experiment: modulators of alpha2C/GIRK thallium flux, primary screen, cell-based, HEK293 alpha2C/GIRK1/2 (AID 624;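 active means fluorescence slope after compound addition differing from the mean of all screened samples at 99.7% confidence, in either direction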;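 further: slope of fluorescence ratio to pre-addition baseline per second over 15 to 24 s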); settings: thallium flux BTC fluorescence, at 10 µM, actives lie on both sides
# Chain of Alpha-2C adrenergic receptor (Homo sapiens) (P18825 whole entry, looked up): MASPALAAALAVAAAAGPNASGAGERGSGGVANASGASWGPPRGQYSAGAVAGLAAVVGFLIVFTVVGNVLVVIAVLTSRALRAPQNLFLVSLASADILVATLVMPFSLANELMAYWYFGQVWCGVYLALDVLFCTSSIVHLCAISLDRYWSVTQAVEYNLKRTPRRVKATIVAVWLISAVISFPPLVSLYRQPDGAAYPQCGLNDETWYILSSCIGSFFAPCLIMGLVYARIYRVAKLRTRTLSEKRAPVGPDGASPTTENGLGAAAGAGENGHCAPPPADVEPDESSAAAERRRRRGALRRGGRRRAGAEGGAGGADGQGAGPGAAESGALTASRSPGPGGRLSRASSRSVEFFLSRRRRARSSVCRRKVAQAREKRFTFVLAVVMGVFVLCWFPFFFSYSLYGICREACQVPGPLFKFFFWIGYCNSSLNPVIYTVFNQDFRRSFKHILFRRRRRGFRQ
# [8] = inhibitors of larval lipid processing in zebrafish, primary screen, whole organism, PED6 fluorescence, gall bladder and intestine (AID 686;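 active means a full or partial loss of lipid-probe fluorescence in the fish gall bladder, intestine or both, judged by eye; inactive means no fluorescence loss, or compound toxic to the fish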;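 further: larvae 5 to 7 days old with five fish per well; signal comes from phospholipase A2 cleavage of quenched PED6 carried via bile; overnight exposure to compound and PED6 before scoring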); settings: Zebrafish larvae PED6 lipid processing, fluorescence scoring; screened at 20 µM (by protocol)
# How it was run: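 Doses: 20 µM single dose. Test system: live zebrafish larvae aged 5-7 days, whole organism. Quantity: five larvae per well. Measured by: By-eye fluorescence microscopy. Reagent: ingested quenched lipid PED6 at 100 nM. Read-out: visual per-well fluorescence inhibition score. Times: overnight exposure of larvae to compound plus PED6.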
# [9] = inhibitors of Chlamydomonas gravitaxis, primary screen, whole organism, Chlamydomonas reinhardtii, WT vs cilia-less mutant, absorbance, 96-well (AID 463189); settings: OD600 absorbance, 2 days, at 10 µM, stronger effect = higher value;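 further: 0% = wild type cc124 cells in DMSO and 100% = ciliumless bld1 mutant cells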
# [10] = measured here: cell density z-score
# [11] = measured here: nuclear c-Myc green intensity z-score
# [12] = measured here: nuclear pErk red intensity z-score, stronger effect = higher value
Compound,cell count [1],inhibition [1],inhibition [2],nuclei count [2] [%],"z-score [3, 10]","z-score [3, 11]","z-score [3, 12]",inhibition [4],fluorescence slope [5],NADPH fluorescence slope [6],slope [7],outcome [8],inhibition [9]
COc1ccccc1C1/C(=C(/O)c2ccc(C)cc2)C(=O)C(=O)N1Cc1ccco1 (stereo unspecified),550,9.2% (inactive),6.3% (inactive),101,0.623,0.192,-1.11,-11.5% (inactive),-0.552 (inactive),-6.1e-05 (inactive),0.00643 (inactive),inactive,-13.2% (inactive)
COc1ccc(C2C(C#N)=C(SC)NC3=C2C(=O)CC(C)(C)C3)cc1 (stereo unspecified),369,-8.9% (inactive),-30.1% (inactive),156,1.03,-0.788,1.1,-12.6% (inactive),-0.411 (inactive),-9.7e-05 (inactive),0.00455 (inactive),inactive,27.3% (inactive)
COc1ccc(CCn2c(C)ccc2C)cc1OC,476,-5.7% (inactive),-58.3% (inactive),112,-0.324,0.735,-0.301,3.66% (inactive),-0.488 (inactive),-8e-05 (inactive),0.00401 (inactive),inactive,-7.78% (inactive)
NS(=O)(=O)c1ccc(-c2ccc(C=NC3CCS(=O)(=O)C3)o2)cc1 (stereo unspecified),576,0.1% (inactive),-53.9% (inactive),94,-1.97,0.0247,1.53,-4.7% (inactive),-0.59 (inactive),-5.6e-05 (inactive),0.00467 (inactive),inactive,-10.3% (inactive)
CN1CCN(C(=O)CSc2nc(-c3ccncc3)ccc2C#N)CC1,690,-11.2% (inactive),-21.2% (inactive),192,0.498,0.894,-1.8,-7.28% (inactive),-0.416 (inactive),-5e-05 (inactive),0.00348 (inactive),inactive,-6.09% (inactive)
CC(C)CN1C(=O)NC(NC(=O)c2cccnc2)(C(F)(F)F)C1=O (stereo unspecified),488,-2.8% (inactive),-106% (inactive),130,0.462,-0.157,-1.2,1.75% (inactive),-0.505 (inactive),-7.1e-06 (inactive),0.00612 (inactive),inactive,-0.985% (inactive)
CCCOc1ccc(/C(O)=C2/C(=O)C(=O)N(CCCN3CCOCC3)C2c2ccncc2)cc1 (stereo unspecified),398,-0.5% (inactive),-151% (inactive),145,0.781,0.803,-0.95,-8.27% (inactive),-0.341 (inactive),-1.2e-05 (inactive),0.0051 (inactive),inactive,0.312% (inactive)
CCN(CC)CCN1C(=O)C(=O)/C(=C(/O)c2ccc(F)cc2)C1c1ccncc1 (stereo unspecified),519,-13.3% (inactive),-36.8% (inactive),110,0.315,0.605,-0.561,-11.5% (inactive),-0.542 (inactive),-1e-05 (inactive),0.00505 (inactive),inactive,-7.51% (inactive)
[N-]=[N+]=CC(=O)c1ccnc(C(=O)C=[N+]=[N-])c1,544,-10.2% (inactive),-164% (inactive),136,1.23,-1.66,-0.478,21.8% (inactive),-0.54 (inactive),-6.3e-05 (inactive),0.00557 (inactive),inactive,3.22% (inactive)
CC(C)OC(=O)c1sc2nc3c(cc2c1N)C(=O)CCC3,334,-8% (inactive),-109% (inactive),159,1.59,-1.25,-0.674,9.42% (inactive),-0.403 (inactive),-9.2e-05 (inactive),0.0073 (inactive),inactive,-4.23% (inactive)
Cc1cc(C(F)(F)F)nn1CC(=O)NCC1CCCO1 (stereo unspecified),516,-3.1% (inactive),-24% (inactive),137,-0.885,0.653,1.12,-3.98% (inactive),-0.484 (inactive),-0.000135 (inactive),0.00552 (inactive),inactive,12.4% (inactive)
COc1ccc2[nH]c(C)c(C(=O)CN3CCN(C(=O)c4ccco4)CC3)c2c1,567,-7.1% (inactive),-4.8% (inactive),165,-1.11,-0.714,0.0705,-7.01% (inactive),-0.311 (inactive),-8.4e-06 (inactive),0.00523 (inactive),inactive,-1.6% (inactive)
CN1CCN(CCCCOc2ccc(F)cc2)CC1,488,-6.3% (inactive),-39.9% (inactive),114,1.94,-1.66,1.15,7.48% (inactive),-0.483 (inactive),-0.00016 (inactive),0.00459 (inactive),inactive,30.4% (inactive)
Cc1ccc(C2/C(=C(/O)c3ccc(OC(C)C)cc3)C(=O)C(=O)N2CCN2CCOCC2)cc1 (stereo unspecified),526,-2% (inactive),7.7% (inactive),166,0.417,1.31,0.598,-2.91% (inactive),-0.295 (inactive),1.7e-05 (inactive),0.00456 (inactive),inactive,2.83% (inactive)
Cc1nc(SCC(N)=O)[nH]c(=O)c1Cc1ccc(OC(C)C)cc1,585,5.2% (inactive),22.1% (inactive),150,-0.515,0.503,0.0528,3.5% (inactive),-0.331 (inactive),2.9e-05 (inactive),0.00497 (inactive),inactive,-1.58% (inactive)
CC(=O)c1ccc(O)c(CO)c1,639,-20.9% (inactive),-32.3% (inactive),101,-0.0166,0.525,-0.493,4.37% (inactive),-0.463 (inactive),-1.1e-05 (inactive),0.00706 (inactive),inactive,-12.4% (inactive)
CCCCOC(=O)CSC1=C(C#N)C(c2ccccc2OC)C(C#N)C(=O)N1 (stereo unspecified),504,-3% (inactive),-46% (inactive),116,-0.706,0.338,1.09,9.39% (inactive),-0.481 (inactive),-0.000165 (inactive),0.00464 (inactive),inactive,-21.1% (inactive)
COc1cccc(-c2nnc3sc(-c4ccccc4)nn23)c1,659,1.9% (inactive),-40.1% (inactive),160,-2.38,2.05,2,-15% (inactive),-0.424 (inactive),-0.000144 (inactive),0.00489 (inactive),inactive,-5.58% (inactive)
CC(C)(C)NCC(=O)c1c[nH]c2ccccc12,535,-1.7% (inactive),-49.5% (inactive),146,-0.736,1.42,-0.666,-1.75% (inactive),-0.35 (inactive),5.2e-06 (inactive),0.00435 (inactive),inactive,-1.18% (inactive)
CC(C)Cc1nc(N2CCOCC2)c(C#N)c2c1CCC2,488,3.3% (inactive),-87.5% (inactive),114,-1.23,0.0175,0.0727,-5.26% (inactive),-0.511 (inactive),-1.9e-05 (inactive),0.00512 (inactive),inactive; toxic,-5.18% (inactive)
Nc1nnnn1CC(=O)OCc1cccc(Br)c1,351,-7.3% (inactive),-43.6% (inactive),167,0.909,-0.848,1.13,1.42% (inactive),-0.446 (inactive),-0.000151 (inactive),0.00561 (inactive),inactive,-1.03% (inactive)
S=c1nc(-c2ccccc2)[nH]n1-c1ccccc1,339,-3.4% (inactive),-90.9% (inactive),110,1.6,-1.83,-0.637,11.4% (inactive),-0.454 (inactive),3.3e-06 (inactive),0.0253 (active),inactive,-5.69% (inactive)
Cc1nnc(SCCC#N)n(CCC#N)c1=O,585,-13.5% (inactive),24.6% (inactive),164,-0.25,0.45,2.53,1.12% (inactive),-0.396 (inactive),-3e-05 (inactive),0.00584 (inactive),inactive,7.85% (inactive)
CCCNC(=O)N(C)c1nncnc1C(=O)NC,503,-20.4% (inactive),-13.3% (inactive),99.4,1.47,0.478,-1.19,4.72% (inactive),-0.517 (inactive),1.1e-05 (inactive),0.00825 (inactive),inactive,-3.95% (inactive)
CCOC(=O)C1=C(c2ccccc2)NC(SCC(=O)Nc2ccccc2C)=C(C#N)C1c1ccco1 (stereo unspecified),433,-4.2% (inactive),-136% (inactive),166,-0.18,-0.317,-0.0556,-0.159% (inactive),-0.408 (inactive),-6.1e-05 (inactive),0.0072 (inactive),inactive,0.63% (inactive)
CCOC(=O)c1ccc(N2CC(O)=C(c3nc4ccccc4c(=O)[nH]3)C2=N)cc1,623,-11.3% (inactive),45.3% (inactive),186,-1.54,0.558,1.53,-13.3% (inactive),-0.208 (inactive),-1.8e-05 (inactive),0.00503 (inactive),inactive,2.42% (inactive)
COc1ccc(-c2nn3c(COc4ccccc4)nnc3s2)cc1OC,597,-0.7% (inactive),33.6% (inactive),96.3,1.18,-0.256,-1,-0.674% (inactive),-0.395 (inactive),-6e-05 (inactive),0.00544 (inactive),inactive,-1.36% (inactive)
